In ChEMBL document CHEMBL3232764, “Influence of the adamantyl moiety on the activity of biphenylacrylohydroxamic acid-based HDAC inhibitors” (Eur J Med Chem, 2014):
pIC50: −log10 of the molar value. Calls of active or inactive are those of the source. No cut-off for these calls is given here.

System: not listed separately
Test: Antiproliferative activity against p53 defective cis-platinum-resistant human IGROV1/Pt1 cells assessed as growth inhibition after 72 hrs
Format: functional, cell-based
Conditions: IGROV-1/Pt1, 72 h
How it was run: (§1)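 Log-phase cells seeded in duplicate in 6-well plates; drug added 24 h after seeding. Cells harvested 72 h after drug exposure and counted with a cell counter. IC50 = drug concentration giving 50% reduction in cell number versus untreated control.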

SMILES	pIC50
COc1ccc(-c2ccc3cc(C(=O)NO)ccc3c2)cc1C12CC3CC(CC(C3)C1)C2	5.38
O=C(/C=C/c1ccc(-c2cc3c(c(C45CC6CC(CC(C6)C4)C5)c2)OCCO3)cc1)NO	6.10
O=C(/C=C/c1ccc(-c2ccc(O)c(C34CC5CC(CC(C5)C3)C4)c2)c(Cl)c1)NO	5.80
COc1ccc(-c2ccc(/C=C/C(=O)NO)cc2)cc1C12CC3CC(CC(C3)C1)C2	5.74
O=C(/C=C/c1ccc(-c2ccccc2)cc1)NO	5.37

Molecular target: T1, Protein deacetylase HDAC6 (Homo sapiens) (UniProt Q9UBN7)
T1 sequence (whole entry): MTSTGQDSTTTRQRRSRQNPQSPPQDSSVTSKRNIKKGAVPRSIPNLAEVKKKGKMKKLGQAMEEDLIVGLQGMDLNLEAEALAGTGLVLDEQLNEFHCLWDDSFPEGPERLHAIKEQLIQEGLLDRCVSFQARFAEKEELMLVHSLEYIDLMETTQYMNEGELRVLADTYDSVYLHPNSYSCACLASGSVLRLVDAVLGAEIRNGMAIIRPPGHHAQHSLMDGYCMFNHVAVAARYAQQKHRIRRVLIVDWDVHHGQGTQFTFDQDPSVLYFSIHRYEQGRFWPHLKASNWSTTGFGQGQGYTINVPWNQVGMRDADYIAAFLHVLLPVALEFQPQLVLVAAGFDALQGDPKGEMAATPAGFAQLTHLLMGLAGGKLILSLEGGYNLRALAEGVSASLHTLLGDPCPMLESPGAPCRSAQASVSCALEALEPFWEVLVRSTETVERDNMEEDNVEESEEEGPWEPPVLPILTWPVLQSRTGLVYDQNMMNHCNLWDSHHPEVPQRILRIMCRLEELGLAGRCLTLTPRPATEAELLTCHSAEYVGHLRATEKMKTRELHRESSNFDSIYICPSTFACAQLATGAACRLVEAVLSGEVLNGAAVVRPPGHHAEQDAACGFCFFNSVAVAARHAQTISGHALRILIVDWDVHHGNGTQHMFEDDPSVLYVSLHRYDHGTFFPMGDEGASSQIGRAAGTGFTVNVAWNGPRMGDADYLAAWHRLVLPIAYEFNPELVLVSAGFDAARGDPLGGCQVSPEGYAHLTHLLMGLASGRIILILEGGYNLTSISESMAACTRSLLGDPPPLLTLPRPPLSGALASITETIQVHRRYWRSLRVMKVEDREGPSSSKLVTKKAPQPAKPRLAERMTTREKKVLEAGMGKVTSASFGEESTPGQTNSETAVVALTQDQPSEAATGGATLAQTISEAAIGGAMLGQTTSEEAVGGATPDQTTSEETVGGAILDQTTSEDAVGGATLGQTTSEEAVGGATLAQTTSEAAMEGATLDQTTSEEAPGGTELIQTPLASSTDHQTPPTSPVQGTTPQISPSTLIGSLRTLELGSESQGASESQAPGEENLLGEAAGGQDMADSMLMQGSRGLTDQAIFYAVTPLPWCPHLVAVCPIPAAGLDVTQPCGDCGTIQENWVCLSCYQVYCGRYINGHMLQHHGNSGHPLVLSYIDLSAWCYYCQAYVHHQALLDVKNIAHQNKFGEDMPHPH
Test: Inhibition of HDAC6 in human IGROV1 cells assessed as increase in tubulin acetylation at IC80 after 4 to 24 hrs by Western blot analysis
Format: cell-based
Conditions: IGROV-1
How it was run: (§2)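 Cells treated with various concentrations of HDAC inhibitors, collected, lysed and analysed by Western blotting.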

SMILES	Activity
COc1ccc(-c2ccc(/C=C/C(=O)NO)cc2)cc1C12CC3CC(CC(C3)C1)C2	inactive

System: HCT-116
Test: Antiproliferative activity against human HCT116 cells assessed as growth inhibition after 72 hrs
Format: functional, cell-based
Conditions: HCT-116, 72 h
How it was run: as §1

SMILES	pIC50
COc1ccc(-c2ccc3cc(C(=O)NO)ccc3c2)cc1C12CC3CC(CC(C3)C1)C2	5.85
O=C(/C=C/c1ccc(-c2cc3c(c(C45CC6CC(CC(C6)C4)C5)c2)OCCO3)cc1)NO	5.59
O=C(/C=C/c1ccc(-c2ccc(O)c(C34CC5CC(CC(C5)C3)C4)c2)c(Cl)c1)NO	5.27
COc1ccc(-c2ccc(/C=C/C(=O)NO)cc2)cc1C12CC3CC(CC(C3)C1)C2	5.89

System: IGROV-1
Test: Antiproliferative activity against human IGROV1 cells assessed as growth inhibition after 72 hrs
Format: functional, cell-based
Conditions: IGROV-1, 72 h
How it was run: as §1

SMILES	pIC50
COc1ccc(-c2ccc3cc(C(=O)NO)ccc3c2)cc1C12CC3CC(CC(C3)C1)C2	5.82
O=C(/C=C/c1ccc(-c2cc3c(c(C45CC6CC(CC(C6)C4)C5)c2)OCCO3)cc1)NO	5.92
O=C(/C=C/c1ccc(-c2ccc(O)c(C34CC5CC(CC(C5)C3)C4)c2)c(Cl)c1)NO	5.87
COc1ccc(-c2ccc(/C=C/C(=O)NO)cc2)cc1C12CC3CC(CC(C3)C1)C2	6.02

System: IGROV-1
Test: Cell cycle arrest in human IGROV1 cells assessed as accumulation at S phase at IC80 after 24 hrs by propidium iodide staining-based flow cytometry (reference value: 36.81%)
Format: functional
Conditions: not given
How it was run: (§3)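 Cell-cycle distribution in IGROV-1 cells read by flow cytometry of propidium iodide–stained cells.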

SMILES	Activity
COc1ccc(-c2ccc(/C=C/C(=O)NO)cc2)cc1C12CC3CC(CC(C3)C1)C2	18.14%

System: IGROV-1
Test: Induction of DNA damage in human IGROV1 cells assessed as p53 phosphorylation at Ser15 at 1 to 2 uM after 4 to 48 hrs by Western blot analysis
Format: functional, cell-based
Conditions: not given
How it was run: as §2

SMILES	Activity
COc1ccc(-c2ccc(/C=C/C(=O)NO)cc2)cc1C12CC3CC(CC(C3)C1)C2	Active

System: IGROV-1
Test: Cell cycle arrest in human IGROV1 cells assessed as accumulation at G1 phase at IC80 after 24 hrs by propidium iodide staining-based flow cytometry (reference value: 49.98%)
Format: functional
Conditions: not given
How it was run: as §3

SMILES	Activity
COc1ccc(-c2ccc(/C=C/C(=O)NO)cc2)cc1C12CC3CC(CC(C3)C1)C2	78.46%

Molecular target: Histone deacetylase 2 (Homo sapiens, UniProt Q92769)
Test: not given
Format: cell-based, HeLa
Conditions: not given

Chain of Histone deacetylase 2 (Q92769 whole entry): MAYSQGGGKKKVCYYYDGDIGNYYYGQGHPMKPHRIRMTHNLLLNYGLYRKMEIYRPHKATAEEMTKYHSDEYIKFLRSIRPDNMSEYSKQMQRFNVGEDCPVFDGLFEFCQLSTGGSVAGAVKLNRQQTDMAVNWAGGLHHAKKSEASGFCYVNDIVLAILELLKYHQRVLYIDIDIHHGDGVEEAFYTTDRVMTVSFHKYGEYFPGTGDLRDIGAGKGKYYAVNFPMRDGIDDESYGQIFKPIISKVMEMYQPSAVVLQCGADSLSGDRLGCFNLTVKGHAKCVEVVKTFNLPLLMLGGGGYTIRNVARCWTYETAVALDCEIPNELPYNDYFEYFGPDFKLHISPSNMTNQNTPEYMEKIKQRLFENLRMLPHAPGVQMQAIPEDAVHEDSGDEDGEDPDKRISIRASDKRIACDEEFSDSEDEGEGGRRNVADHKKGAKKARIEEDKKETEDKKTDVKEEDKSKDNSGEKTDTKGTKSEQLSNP

SMILES	pIC50
COc1ccc(-c2ccc(/C=C/C(=O)NO)cc2)cc1C12CC3CC(CC(C3)C1)C2	5.64

System: not listed separately
Test: cells
Format: functional, cell-based
Conditions: Homo sapiens, NCI-H460, 72 h

SMILES	pIC50
COc1ccc(-c2ccc3cc(C(=O)NO)ccc3c2)cc1C12CC3CC(CC(C3)C1)C2	5.89
O=C(/C=C/c1ccc(-c2cc3c(c(C45CC6CC(CC(C6)C4)C5)c2)OCCO3)cc1)NO	6.00
O=C(/C=C/c1ccc(-c2ccc(O)c(C34CC5CC(CC(C5)C3)C4)c2)c(Cl)c1)NO	5.27
COc1ccc(-c2ccc(/C=C/C(=O)NO)cc2)cc1C12CC3CC(CC(C3)C1)C2	5.85

System: Mus musculus
Test: Toxicity in athymic nude Swiss mouse xenografted with human HCT116 cells at 50 mg/kg, po administered once-daily for 5 days a week for 5 weeks starting 3 days post tumor implantation
Format: organism-based, HCT-116
Design: dose 50 mg/kg, route oral
Conditions: in vivo
How it was run: (§4)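 Female athymic Swiss nude mice given 10⁷ exponentially growing HCT116 cells s.c. in the right flank; tumor lines maintained by serial s.c. fragment passage. Dosing began 3 days after implantation: 50 mg/kg orally, once daily 4–5 days/week for 5 weeks (24 doses total). Compound dissolved in DMSO, diluted in PBS with 5% Cremophor to 10% DMSO final.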

SMILES	Activity
COc1ccc(-c2ccc(/C=C/C(=O)NO)cc2)cc1C12CC3CC(CC(C3)C1)C2	Non-toxic

System: IGROV-1
Test: Induction of apoptosis in human IGROV1 cells at IC80 after 72 hrs by TUNEL and flow cytometry analysis (reference value: 4%)
Format: functional
Conditions: not given

SMILES	Activity
O=C(CCCCCCC(=O)Nc1ccccc1)NO [VORINOSTAT]	37%
COc1ccc(-c2ccc(/C=C/C(=O)NO)cc2)cc1C12CC3CC(CC(C3)C1)C2	42%

System: HCT-116
Test: Anticancer activity against human HCT116 cells xenografted in athymic nude Swiss mouse assessed as tumor growth inhibition at 50 mg/kg, po administered once-daily for 5 days a week for 5 weeks starting 3 days post tumor implantation
Format: functional
Conditions: read-out: TGI
How it was run: as §4

SMILES	inhibition in vivo at 50 mg/kg
COc1ccc(-c2ccc(/C=C/C(=O)NO)cc2)cc1C12CC3CC(CC(C3)C1)C2	60%

Molecular target: T2, Histone deacetylase 11 (Homo sapiens, UniProt Q96DB2)
T2 sequence (Q96DB2 whole entry): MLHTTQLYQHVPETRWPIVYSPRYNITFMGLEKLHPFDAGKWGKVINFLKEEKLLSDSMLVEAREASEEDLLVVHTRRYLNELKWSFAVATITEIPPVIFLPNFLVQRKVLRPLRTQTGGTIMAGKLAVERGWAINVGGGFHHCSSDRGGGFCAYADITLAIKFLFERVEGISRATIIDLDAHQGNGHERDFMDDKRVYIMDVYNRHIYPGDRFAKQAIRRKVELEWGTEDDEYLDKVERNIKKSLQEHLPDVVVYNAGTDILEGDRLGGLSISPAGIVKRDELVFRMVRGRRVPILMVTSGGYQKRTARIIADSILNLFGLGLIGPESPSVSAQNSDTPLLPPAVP
Test: Inhibition of human HDAC11 using fluorogenic tetrapeptide RHKKAc as substrate
Conditions: not given

SMILES	pIC50
COc1ccc(-c2ccc(/C=C/C(=O)NO)cc2)cc1C12CC3CC(CC(C3)C1)C2	4.11

System: not listed separately
Test: Cell cycle arrest in human IGROV1 cells assessed as accumulation at G2/M phase at IC80 after 24 hrs by propidium iodide staining-based flow cytometry (reference value: 13.21%)
Format: functional
Conditions: IGROV-1
How it was run: as §3

SMILES	Activity
COc1ccc(-c2ccc(/C=C/C(=O)NO)cc2)cc1C12CC3CC(CC(C3)C1)C2	3.39%
